{
  "source": "paper PMC2119492",
  "about": "(The Journal of Cell Biology, 1993)",
  "assay_type_in_all_cases": "cell-based, Saccharomyces cerevisiae",
  "key": {"[1]": {"system": "wild-type cells (RH144-3D)", "experiment": "35S-a-factor internalization assay", "conditions": "after a 34 °C preincubation; data not shown"}, "end4 cells (RH268-1C)": {"system": "end4 cells (RH268-1C)", "experiment": "LY-CH accumulation in the vacuole", "conditions": "LY 4 mg/ml, fluorescence microscopy, minimum of 46 cells counted", "method_in_brief": "(§1)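 Cells grown overnight at 24°C, then harvested and split. One half stayed at 24°C. The other was shifted slowly to 35°C by resetting the water bath, and lucifer yellow CH (4 mg/ml) was added once 35°C was reached. Cells were washed extensively in ice-cold 50 mM sodium succinate pH 5 with 10 mM sodium azide, then viewed by Nomarski and fluorescence optics with 20–25 s exposures. Cells with clear vacuolar staining were scored positive. Cells without staining but with a vacuole visible by Nomarski were scored negative.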"}, "end3 cells (RH266-1D) [2]": {"system": "end3 cells (RH266-1D)", "experiment": "LY-CH accumulation in the vacuole", "conditions": "LY 4 mg/ml, fluorescence microscopy, minimum of 46 cells counted", "method_in_brief": "as §1"}, "[3]": {"system": "wild-type cells (RH144-3D)", "experiment": "LY-CH accumulation in the vacuole", "conditions": "LY 4 mg/ml, fluorescence microscopy, minimum of 46 cells counted", "method_in_brief": "as §1"}, "end3 cells (RH266-1D) [4]": {"system": "end3 cells (RH266-1D)", "experiment": "a-factor sensitivity halo assay", "conditions": "24 °C", "method_in_brief": "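Halo assay. Early log-phase cells were counted, washed with YPUAD and embedded in YPUAD containing 0.8% agar at 47°C. Disks containing α-factor were placed on the agar surface, and the radius of the growth-inhibition zone was read. The radius is logarithmically proportional to strain sensitivity.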"}},
  "data": [
    {"compound": "C[C@@H]1C[C@@H]([C@H](O)CC2CC(=O)NC(=O)C2)C(=O)[C@@H](C)C1", "note": "[cycloheximide]", "values": [
      {"measurement": "effect of cycloheximide on a-factor internalization kinetics", "setting": "[1]", "value": "identical to cells which receive no cycloheximide"}
    ]},
    {"compound": "Lucifer yellow-CH [LY]", "values": [
      {"measurement": "% of cells showing vacuolar labeling", "setting": "end4 cells (RH268-1C); 24 °C, 2 h", "value": 10, "unit": "%"},
      {"measurement": "% of cells showing vacuolar labeling", "setting": "end4 cells (RH268-1C); 35 °C, 1 h", "value": 0, "unit": "%"},
      {"measurement": "% of cells showing vacuolar labeling", "setting": "end3 cells (RH266-1D) [2]; 24 °C, 2 h", "value": 4, "unit": "%"},
      {"measurement": "% of cells showing vacuolar labeling", "setting": "end3 cells (RH266-1D) [2]; 35 °C, 1 h", "value": 4, "unit": "%"},
      {"measurement": "% of cells showing vacuolar labeling", "setting": "[3]; 24 °C, 2 h", "value": 92, "unit": "%"},
      {"measurement": "% of cells showing vacuolar labeling", "setting": "[3]; 35 °C, 1 h", "value": 97, "unit": "%"}
    ]},
    {"compound": "alpha-factor", "values": [
      {"measurement": "a-factor needed to form the same size halo, relative to end4 or wild-type cells", "setting": "end3 cells (RH266-1D) [4]", "value": "approximately two times less"}
    ]}
  ]
}
